The values below come from the array DNA melting data of Ke et al. (doi:10.1101/2024.01.08.574731).

A short description of data set [1]: melting temperature; fluorescence melt of hairpins on a sequencing array, two-state fit, raised by 9.35 °C to match UV melts. The following applies: sodium 0.088 M. Summed up:
(§1)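 Folding enthalpy and melting temperature come from bootstrapped two-state fits to Cy3 fluorescence of library hairpins carrying annealed Cy3 and quencher oligos on a sequenced MiSeq flow cell. Imaging was done in 50 mM Na-HEPES pH 8.0, 25 mM NaCl, stepping by 2.5 °C up to 60 °C, and signals were normalised to pre-quench Cy3 and to control constructs. Results of four replicates were combined by inverse variance, and fitted temperatures were raised by 9.35 °C to match UV melts.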

Data set [2] is described as follows: folding enthalpy; higher = less favourable; fluorescence melt of hairpins on a sequencing array, two-state fit. Particulars: sodium 0.088 M. Summed up: as §1

As to GCGCCACGAAAGTGCCGC (((.(((....))).))), in data set [1], the Tm was 56.3 °C. The folding enthalpy in data set [2] is -26.9 kcal/mol.
Taken in the same sequence, the figures for CGCGCCGGAAACGGGCG (((.(((....)))))) were 60.4 °C and -26.4 kcal/mol.
Taken in the same sequence, the figures for GCATGCGAAAGCAGTGC ((((((....))).))) were 54.6 °C and -27 kcal/mol.
In the case of GTTTGTCGAAAGACAAC (((.(((....)))))), in data set [1], the Tm turned out to be 47.5 °C. Further, in data set [2], the folding enthalpy was -14.3 kcal/mol.
Taken in the same sequence, the figures for GCGATTATTCGC ((((....)))) were 52.4 °C and -25.1 kcal/mol.
As for GCGTGTAGACGC ((((....)))), in data set [1], the Tm was determined as 58.5 °C. The folding enthalpy in data set [2] was -21.4 kcal/mol.
With GATATGAAAATATC (((((....))))), the Tm in data set [1] was 35.7 °C. In data set [2], the folding enthalpy is -15.7 kcal/mol.
Taken in the same sequence, the figures for GGTCACACGAAAGTGACC (((..(((....)))))) were 58.2 °C and -35.5 kcal/mol.
Taken in the same sequence, the figures for GAATCCGAAAGGAACTTC ((((((....)))..))) were 33.1 °C and -13.1 kcal/mol.
As for GTGCTCGGAAACAAGCAC (((((.(....).))))), the Tm in data set [1] came to 46.2 °C. For the same sequence, in data set [2], the folding enthalpy was -31.9 kcal/mol.
Turning to GTACTCCCGAAAGGGTAC (((..(((....)))))), the Tm in data set [1] turned out to be 33.5 °C. Besides, in data set [2], the folding enthalpy was -12.9 kcal/mol.
The like results for GATCCTGTGGAGGATC ((((((....)))))) were, in that order, 51.8 °C and -31.8 kcal/mol.
As to GTCGAGGGAAACCTCGGC (.(((((....))))).), the Tm in data set [1] amounted to 57.3 °C. The folding enthalpy in data set [2] is -35.8 kcal/mol.
In the case of GATCTAAACGTAGATC ((((((....)))))), the Tm in data set [1] is 35.8 °C. Besides, the folding enthalpy in data set [2] is -28.7 kcal/mol.
Taken in the same sequence, the figures for GATCTCGGAAACGAGATC (((((((....))))))) were 64.3 °C and -45.5 kcal/mol.
Taken in the same sequence, the figures for GATCTCCATAGAGATC ((((((....)))))) were 56.8 °C and -33.4 kcal/mol.
The like results for GCGGTTACGAAAGTACGC (((..(((....)))))) were, in that order, 48.4 °C and -26.7 kcal/mol.
Take GCGTATAAACGC ((((....)))): in data set [1], the Tm is 50.4 °C. For the same sequence, the folding enthalpy in data set [2] was -19.7 kcal/mol.
Taken in the same sequence, the figures for GCCTTCGAAAGAACTGGC ((((((....)))..))) were 35.7 °C and -21.9 kcal/mol.
As to GATCTCCGTCGAGATC ((((((....)))))), the Tm in data set [1] was determined as 51 °C. In data set [2], the folding enthalpy is -41.3 kcal/mol.
The like results for GGATATGCGAAAGCATCC (((..(((....)))))) were, in that order, 36.5 °C and -12.2 kcal/mol.
Taken in the same sequence, the figures for GGTACCGAAAGGTAGACC ((((((....)))..))) were 41 °C and -13.2 kcal/mol.
For GGAGCCGAAAGGCTCTCC ((((((....)))..))), the Tm in data set [1] turned out to be 56.5 °C. Further, the folding enthalpy in data set [2] was -7.29 kcal/mol.
Take GGTACGACGAAAGTCACC (((..(((....)))))): in data set [1], the Tm turned out to be 32.9 °C. Further, the folding enthalpy in data set [2] is -13.4 kcal/mol.
Taken in the same sequence, the figures for GTTAGTCGAAAGACCAAC (((.(((....))).))) were 37 °C and -19.1 kcal/mol.
The like results for GATCTTACTAAAGATC ((((((....)))))) were, in that order, 43 °C and -33 kcal/mol.
The like results for GGAGACCGAAAGGTTCC (((.(((....)))))) were, in that order, 48 °C and -22.5 kcal/mol.
For the sequence GATCCCCCCAGGGATC ((((((....)))))), in data set [1], the Tm is 63.3 °C. Moreover, the folding enthalpy in data set [2] was -38.1 kcal/mol.
The like results for GGTGATGGAAACGTTACC (((.(.(....).).))) were, in that order, 30.4 °C and -19.2 kcal/mol.
In the case of GCCCACCGAAAGGTCGGC (((.(((....))).))), the Tm in data set [1] was 53.5 °C. In addition, the folding enthalpy in data set [2] is -40.4 kcal/mol.
GATCGAGATCTCGATC ((((((....)))))): the Tm in data set [1] was 55.7 °C. Further, the folding enthalpy in data set [2] is -50.6 kcal/mol.
GATCGGTGCGCCGATC ((((((....)))))): the Tm in data set [1] amounted to 66.9 °C. For the same sequence, the folding enthalpy in data set [2] was -36.9 kcal/mol.
Taken in the same sequence, the figures for GCATCTGGAAACAGATGC (((((((....))))))) were 67.3 °C and -47.9 kcal/mol.
Taken in the same sequence, the figures for GATCACGTAAGTGATC ((((((....)))))) were 69.3 °C and -30.8 kcal/mol.
With GCGGTGCGAAAGCTTCGC (((..((....))..))), the Tm in data set [1] is 58.2 °C. Further, the folding enthalpy in data set [2] was -16.4 kcal/mol.
As to GATCTACGAGTAGATC ((((((....)))))), the Tm in data set [1] came out at 52.3 °C. For the same sequence, the folding enthalpy in data set [2] is -37.8 kcal/mol.
Turning to GTATACCCGAAAGGGTAC (((..(((....)))))), the Tm in data set [1] worked out at 32.4 °C. In addition, the folding enthalpy in data set [2] is -8.81 kcal/mol.
The like results for GAAGGCGAAAGCCGATTC ((((((....)))..))) were, in that order, 57.8 °C and -14.7 kcal/mol.
Taken in the same sequence, the figures for GATCAATATTTGATC ((((((...)))))) were 41.9 °C and -27.9 kcal/mol.
As to GCGTGTGGAAACGCACGC (((((.(....).))))), the Tm in data set [1] worked out at 67.3 °C. In addition, the folding enthalpy in data set [2] was -34.5 kcal/mol.
For the sequence GTTTGTCGAAAGACTAAC (((.(((....))).))), in data set [1], the Tm was determined as 45.8 °C. In addition, the folding enthalpy in data set [2] was -23.9 kcal/mol.
The like results for GGGAGGGAAACCTCCC ((((((....)))))) were, in that order, 65.8 °C and -32 kcal/mol.
Taken in the same sequence, the figures for GCAGTAGGAAACTGTTGC (((..((....))..))) were 32.2 °C and -18.3 kcal/mol.
The like results for GATCACGAAAGTGTAATC ((((((....)))..))) were, in that order, 30.1 °C and -10.3 kcal/mol.
For the sequence GATATCACGAAAGTGATC (((..(((....)))))), the Tm in data set [1] was determined as 39.4 °C. The folding enthalpy in data set [2] was -9.68 kcal/mol.
The like results for GTTGTCGAAAGACAAAC ((((((....))).))) were, in that order, 48.9 °C and -14.2 kcal/mol.
The like results for GCCCCCGAAAGGGTAGGC ((((((....)))..))) were, in that order, 55.9 °C and -23.3 kcal/mol.
Taken in the same sequence, the figures for GAAGCCCGAAAGGGTTTC (((.(((....))).))) were 56.2 °C and -34.4 kcal/mol.
For the sequence GCTATGCGAAAGCAGCGC ((..(((....)))..)), the Tm in data set [1] came to 54.2 °C. Besides, the folding enthalpy in data set [2] was -18.9 kcal/mol.
On to GATCTTATTGAAGATC ((((((....)))))), for which, in data set [1], the Tm amounted to 41.8 °C. Moreover, the folding enthalpy in data set [2] was -31.5 kcal/mol.
GACCCCGAAAGGGTGTC ((((((....))).))): the Tm in data set [1] came out at 57.6 °C. Moreover, in data set [2], the folding enthalpy is -26.6 kcal/mol.
Taken in the same sequence, the figures for GATCAGACTTCTGATC ((((((....)))))) were 50.3 °C and -36.3 kcal/mol.
Taken in the same sequence, the figures for GATCTCATAGGAGATC ((((((....)))))) were 51.2 °C and -38.1 kcal/mol.
As for GCGGACAACCGC ((((....)))), the Tm in data set [1] came out at 53.1 °C. Also, in data set [2], the folding enthalpy is -19.5 kcal/mol.
Taken in the same sequence, the figures for GCGTGATGACGC ((((....)))) were 52.8 °C and -25.1 kcal/mol.
Taken in the same sequence, the figures for GATCACCGAAAGGTAATC (((.(((....))).))) were 39.5 °C and -20.9 kcal/mol.
The like results for GGCATAACGAAAGTTGCC (((..(((....)))))) were, in that order, 50.8 °C and -26 kcal/mol.
As for GAGCTTGGAAACAAGCTC (((((((....))))))), the Tm in data set [1] stood at 67.8 °C. Besides, the folding enthalpy in data set [2] was -35.1 kcal/mol.
As for GCCCCCGCGAAAGCGGGC (((..(((....)))))), the Tm in data set [1] was determined as 34.8 °C. The folding enthalpy in data set [2] was -4.3 kcal/mol.
As to GTACGCGGAAACACGCAC ((.((.(....).)).)), the Tm in data set [1] is 31.1 °C. Further, the folding enthalpy in data set [2] was -12.6 kcal/mol.
As to GATCGCTTACGCGATC ((((((....)))))), in data set [1], the Tm was found to be 68.6 °C. Further, in data set [2], the folding enthalpy was -31.8 kcal/mol.
The like results for GACGATGAAAATCGTC ((((((....)))))) were, in that order, 61.1 °C and -31.1 kcal/mol.
For GTTAGGGGAAACCCCAAC (((.(((....))).))), the Tm in data set [1] was 37.4 °C. For the same sequence, in data set [2], the folding enthalpy is -19 kcal/mol.
Taken in the same sequence, the figures for GTGCACGGAAACGTGTAC ((.((((....)))).)) were 55.8 °C and -41.8 kcal/mol.
The like results for GATCAATGGCTTGATC ((((((....)))))) were, in that order, 42.2 °C and -29 kcal/mol.
The like results for GATCAATATGTTGATC ((((((....)))))) were, in that order, 49 °C and -38.9 kcal/mol.
GCGTTTGGAAACAAGCGC (((.(((....))).))): in data set [1], the Tm stood at 54.6 °C. Besides, the folding enthalpy in data set [2] was -45.6 kcal/mol.
Taken in the same sequence, the figures for GTGACAACGAAAGTTCAC (((..(((....)))))) were 34.8 °C and -11.1 kcal/mol.
Take GCCTCGCGAAAGCTTGGC (((..((....))..))): the Tm in data set [1] was determined as 51.4 °C. Besides, in data set [2], the folding enthalpy was -25.5 kcal/mol.
Consider GCAAGGCGAAAGCGTTGC ((((.((....)).)))), for which, in data set [1], the Tm amounted to 67.2 °C. Further, the folding enthalpy in data set [2] was -33.1 kcal/mol.
Taken in the same sequence, the figures for CGCGGAATAATCCGCG ((((((....)))))) were 67.7 °C and -34.7 kcal/mol.
Turning to GGGATCGAAAGATTGCCC ((((((....)))..))), in data set [1], the Tm was found to be 32.6 °C. In data set [2], the folding enthalpy is -14.6 kcal/mol.
Turning to GGACCAGCGAAAGCTTCC (((..(((....)))))), the Tm in data set [1] amounted to 25.2 °C. In data set [2], the folding enthalpy is -10.3 kcal/mol.
Take GATCCAATAGTGGATC ((((((....)))))): the Tm in data set [1] was 46.6 °C. In addition, the folding enthalpy in data set [2] is -30.8 kcal/mol.
